SUMO Mot1 rescue – yeast Mot1-301 growth rescue at high temperature, primary screen, SUMOylation pathway inhibitor project, S. cerevisiae, ATP luminescence, 38.5C. S. cerevisiae Mot1-301 growth rescue; percent above DMSO median, 100 means doubled. growth rescue, % at 18.8 µM. 1% of 320,000 active. AID 2716, 2010;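 active = every valid replicate shows activation above 250% relative to neutral control wells; inactive = the rest, any valid replicate at or below 250%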
C2C12 statin – suppressors of statin myotoxicity in C2C12 myotubes, primary screen, cell-based, single point, plate reader; C2C12 myotubes + simvastatin, ATP luminescence, 48 h; scaled: DMSO 0, geranylgeraniol control 100; rescue of ATP level, % at 7.49 µM; 0.78% of 330,000 active;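 active = mean ATP rescue above about 67%, or every replicate alone reaching that limit, limit read from the data, passing the limit was not always enough; inconclusive = no clear call, values can overlap the other calls; inactive = mean under the limit and some replicate under it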;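 note: myotubes were challenged with 10 µM simvastatin during compound exposure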
Efflux pump mplx – inhibitors of Candida efflux pumps in yeast, primary screen, S. cerevisiae, Nile Red, multiplex; AID 485275, 2010; inhibition, % at 10 µM; 0.44% of 330,000 active; S. cerevisiae Candida pump triplex;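 active = plate passing quality check with inhibition over a set limit, or well fluorescence over plate mean plus 4 SD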;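 note: Nile Red retained in pooled yeast measured as flow cytometry median fluorescence; higher means more Nile Red kept so more efflux inhibition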
Cneo AK release – Cryptococcus neoformans cell lysis inducers, primary screen, AK release luminescence, single concentration | C. neoformans lysis, adenylate kinase release luminescence, 4 h; normalised: neutral wells 0, clomiphene wells 100 | lysis activity, % at 15 µM | 0.2% of 360,000 active | AID 651654, 2012;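 active = mean lysis activity across replicates of at least 80%, whatever share of replicates individually reach that level; inactive = mean lysis activity below 80%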
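Test system: log-phase Cryptococcus neoformans yeast cells. Input: 5 × 10^6 yeast cells/mL. Medium: fresh YPD growth medium. Doses: single dose. Incubation: static 4 h at 37 °C with compound, 1 h detection. Measured by: luminescent adenylate kinase detection reagent. Read-out: signal increase indicating cell lysis. Benchmarks: Clomiphene.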
Large screens that a line does not name were inactive; ! = a repeat was not active. Rows were chosen to be rich in hits. Some 1.8% of all compounds tested hit in one or more screens of this group.

CCN(CC)S(=O)(=O)N1CCC(C(=O)NCCN2CCOCC2)CC1	C2C12 statin 107
CC(C)NC(=O)N1CC[C@@H]2[C@H]1c1cc(-c3cccc(F)c3)ccc1N(C)[C@@H]2CO	none (no result: SUMO Mot1 rescue, Efflux pump mplx)
COc1ccc(-c2ccc([C@H]3[C@@H](CO)N4CCCCN(C(=O)c5ccc6c(c5)OCO6)C[C@@H]34)cc2)cc1	none (no result: SUMO Mot1 rescue, Efflux pump mplx)
Cc1cccc(NS(=O)(=O)c2ccccc2)n1	none (no result: SUMO Mot1 rescue)
O=C(COc1ccc2ccccc2c1)NNC(=O)Cc1ccccc1	none
CCOc1ccc(CSC(CC(=O)O)C(=O)O)cc1 (stereo not given)	C2C12 statin 103
O=C(CSc1nnc2n(C3CCCC3)c(=O)c3ccccc3n12)N1CCCCCC1	none
Nc1ccc2c(S(=O)(=O)O)cccc2c1S(=O)(=O)O	C2C12 statin 102 (no result: SUMO Mot1 rescue, Efflux pump mplx)
C[C@H]1CN([C@@H](C)CO)C(=O)Cc2cc(NC(=O)CCC(F)(F)F)ccc2O[C@@H]1CN(C)CC1CCCCC1	none (no result: SUMO Mot1 rescue, Efflux pump mplx)
C[C@@H]1CN([C@H](C)CO)C(=O)c2cccc(NC(=O)NC3CCCCC3)c2O[C@@H]1CN(C)S(=O)(=O)c1ccccc1	none (no result: SUMO Mot1 rescue, Efflux pump mplx)
CCN(C(=O)COc1ncnc2sccc12)c1ccccc1	none
O=C(NCc1ccc(F)cc1)C1C2C=CC3(CN(Cc4cccnc4)C(=O)C13)O2 (stereo not given)	Cneo AK release 116 (no result: C2C12 statin)
COc1cccc(-c2ccc3c(c2)[C@H]2[C@H](CCN2C(=O)Cc2ccncc2)[C@H](CO)N3C)c1	Cneo AK release 91 (no result: SUMO Mot1 rescue, Efflux pump mplx)
C[C@@H]1CN([C@H](C)CO)C(=O)Cc2cc(NC(=O)CCCCCC(=O)Nc3ccccc3N)ccc2O[C@H]1CN(C)C(=O)Nc1ccccc1	Cneo AK release 105 (no result: SUMO Mot1 rescue, Efflux pump mplx)
Cc1cccc(OCCSc2nc3ccccc3n2CC(=O)O)c1	none
O=C(O)C1C2CCC(O2)C1C(=O)Nc1ccc(Cl)cc1F (stereo not given)	SUMO Mot1 rescue 633
CCOC(=O)CSc1nc2ccc(S(=O)(=O)N3CCOCC3)cc2[nH]1	none
C(=N\c1nccs1)/c1cccnc1	C2C12 statin 112
O=S(=O)(c1cccs1)N1CCN(c2ccccc2F)CC1	SUMO Mot1 rescue 335
CCC(C(=O)N(C(C)C)C(C)C)c1ccccc1 (stereo not given)	C2C12 statin 130
COc1ccc(OCC(=O)Nc2ccc(S(=O)(=O)N3CCCC3)cc2)cc1	none
CCOC(=O)N1CCN(C(=O)CCC2CCCC2)CC1	none (no result: C2C12 statin, Cneo AK release)
O=C(Nc1ccc(Cl)c(Cl)c1)Nc1ccon1	Efflux pump mplx 6.5
Cc1ccc2cccc(NC3OC(=O)c4ccccc43)c2n1 (stereo not given)	none (no result: C2C12 statin, Cneo AK release)
O=c1[nH]nc(Cc2ccc(Cl)cc2Cl)c2ccccc12	C2C12 statin 140
CCOC(=O)c1cn(-c2ccc(F)c(F)c2F)c2c(F)c(F)c(F)cc2c1=O	none
CCOc1ccc(NC(=O)NCC2CCN(Cc3ccc(F)cc3)CC2)cc1	none
CC(=O)c1ccc(OCC(O)CN2CCN(Cc3ccccc3)CC2)cc1 (stereo not given)	none
CO[C@@H]1CN(C)C(=O)c2cc(NC(=O)c3ccccc3)ccc2OC[C@H](C)N(C(=O)C2CC2)C[C@@H]1C	none (no result: SUMO Mot1 rescue, Efflux pump mplx)
O=S(=O)(c1cccc2nsnc12)N1CCN(C/C=C\c2ccccc2)CC1	SUMO Mot1 rescue 309
CO[C@H]1CN(C)C(=O)c2cc(NS(=O)(=O)CC(F)(F)F)ccc2OC[C@H](C)NC[C@@H]1C	none (no result: SUMO Mot1 rescue, Efflux pump mplx)
Cc1ccc(N(CN2CCCC2=O)C(=O)c2ccc(C)c(C)c2)cc1	C2C12 statin 113
Cc1noc(C)c1NC(=O)Nc1cccc2c1O[C@@H](CN(C)Cc1ccc(-c3ccccc3)cc1)[C@H](C)CN([C@H](C)CO)C2=O	C2C12 statin inconclusive (no result: SUMO Mot1 rescue, Efflux pump mplx)
C[C@H](O)C#Cc1cnc2c(c1)C(=O)N([C@@H](C)CO)C[C@@H](C)[C@H](CN(C)Cc1cncnc1)O2	none (no result: SUMO Mot1 rescue, Efflux pump mplx)
CSc1ccc(CN(C)C(C)C(=O)NCc2ccccc2)cc1 (stereo not given)	none
O=C(Nc1cccc(S(=O)(=O)Nc2ccccc2F)c1)c1ccc2ccccc2n1	none (no result: C2C12 statin, Cneo AK release)
C[C@@H]1CN([C@@H](C)CO)C(=O)c2cc(NC(=O)Nc3ccc4c(c3)OCO4)ccc2O[C@H]1CN(C)C(=O)Nc1cccc2ccccc12	none (no result: SUMO Mot1 rescue, Efflux pump mplx)
Cc1cccnc1NC(=O)CCNS(=O)(=O)c1ccc2c(c1)c(=O)n(C)c(=O)n2C	none (no result: C2C12 statin, Cneo AK release)
COc1cc(C(=O)Nc2cccc(-c3nc4ccccc4o3)c2C)cc(OC)c1OC	C2C12 statin 97 (no result: SUMO Mot1 rescue, Efflux pump mplx, Cneo AK release)
COc1ccc(OC)c(NS(=O)(=O)c2ccc(NC(C)=O)cc2)c1	SUMO Mot1 rescue 273
COc1ccc(C2(NC(C)=O)CCN(C(=O)c3cccs3)CC2)cc1	C2C12 statin 99
CC1(C)S[C@@H]2[C@H](NC(=O)COc3ccccc3)C(=O)N2C1C(=O)OCc1cc2ccccc2n1S(=O)(=O)c1ccccc1 (stereo not given in full)	none (no result: C2C12 statin, Cneo AK release)
O=C(NC1CCCc2ccccc21)c1ccc2c(c1)OCO2 (stereo not given)	none
CC(=O)OC1CC(c2cc(C(C)(C)C)c(O)c(C(C)(C)C)c2)=NO1 (stereo not given)	none (no result: C2C12 statin, Cneo AK release)
Cc1cccc2sc(NC(=O)CN(C)S(=O)(=O)c3ccc(Br)s3)nc12	C2C12 statin 100
COCC(=O)Nc1ccc2c(c1)C(=O)N(C)C[C@@H](OC)[C@H](C)CN(Cc1ccccn1)[C@@H](C)CO2	none (no result: SUMO Mot1 rescue, Efflux pump mplx)
COCCNC(=O)c1c(CS(=O)(=O)c2ccccc2)noc1C(=O)NCc1ccccc1	C2C12 statin 96 (no result: Efflux pump mplx)
CCOC(=O)C1CCN(S(=O)(=O)c2nc3nc(C)cc(C)n3n2)CC1	C2C12 statin 103.6
CC(=O)Nc1cc2cc(NS(=O)(=O)c3ccc(C)cc3)ccc2oc1=O	none
CC(C)NC(=O)Nc1cccc2c1O[C@H](CN(C)Cc1ccc(-c3ccccc3)cc1)[C@H](C)CN([C@@H](C)CO)C2=O	none (no result: SUMO Mot1 rescue, Efflux pump mplx)
C[C@@H]1CN([C@@H](C)CO)C(=O)Cc2cc(NS(=O)(=O)c3ccccc3)ccc2O[C@@H]1CN(C)Cc1ccc(Cl)c(Cl)c1	Cneo AK release 85 (no result: SUMO Mot1 rescue, Efflux pump mplx)
Cc1ccc(NC(=O)C(=O)NCCCN2CCCC2=O)cc1	SUMO Mot1 rescue 433 (no result: C2C12 statin)
Cc1ccc(NC(=O)CO/N=C(\N)c2ccccc2)cc1C	C2C12 statin 95
Cc1cc(NC(=O)CCC(=O)N(CCC(C)C)C(C(=O)NC2CCCC2)c2cccnc2)no1 (stereo not given)	C2C12 statin 104.6
C[C@H]1CN([C@@H](C)CO)C(=O)c2cc(C#Cc3ccccn3)cnc2O[C@H]1CN(C)Cc1ccncc1	Cneo AK release 94 (no result: SUMO Mot1 rescue, Efflux pump mplx)
N#Cc1nc(COc2ccccc2)oc1N1CCOCC1	C2C12 statin 105.9
